ChEMBL document CHEMBL4196214, “Inhibition of p53-Murine Double Minute 2 (MDM2) Interactions with 3,3'-Spirocyclopentene Oxindole Derivatives” (J Med Chem, 2018)
Active and inactive are the calls of the source. The calls are words filed in the database; no cut-off is given here.

Columns and labels:
[1] = target: Tumour suppressor p53/oncoprotein Mdm2 (Homo sapiens, UniProt Q00987); assay: Inhibition of human MDM2 (1 to 125 residues) and p53 (unknown origin) interaction pre-incubated for 20 mins before peptide-2-biot addition and measured after 3 hrs by HTRF assay; format: protein assay
Sequence of Tumour suppressor p53/oncoprotein Mdm2 (P04637 whole entry, the tested form may be a part): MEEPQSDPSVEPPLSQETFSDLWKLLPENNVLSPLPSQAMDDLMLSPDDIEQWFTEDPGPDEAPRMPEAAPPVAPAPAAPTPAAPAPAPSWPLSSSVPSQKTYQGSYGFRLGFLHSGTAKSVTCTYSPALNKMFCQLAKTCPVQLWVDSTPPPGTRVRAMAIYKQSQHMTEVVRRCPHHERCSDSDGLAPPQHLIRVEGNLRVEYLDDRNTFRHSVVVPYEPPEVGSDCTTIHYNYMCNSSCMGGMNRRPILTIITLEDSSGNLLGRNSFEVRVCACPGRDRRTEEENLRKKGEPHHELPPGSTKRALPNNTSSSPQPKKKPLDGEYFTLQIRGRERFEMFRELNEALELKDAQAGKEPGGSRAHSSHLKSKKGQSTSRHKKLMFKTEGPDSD
Sequence of Tumour suppressor p53/oncoprotein Mdm2 (Q00987 whole entry, the tested form may be a part): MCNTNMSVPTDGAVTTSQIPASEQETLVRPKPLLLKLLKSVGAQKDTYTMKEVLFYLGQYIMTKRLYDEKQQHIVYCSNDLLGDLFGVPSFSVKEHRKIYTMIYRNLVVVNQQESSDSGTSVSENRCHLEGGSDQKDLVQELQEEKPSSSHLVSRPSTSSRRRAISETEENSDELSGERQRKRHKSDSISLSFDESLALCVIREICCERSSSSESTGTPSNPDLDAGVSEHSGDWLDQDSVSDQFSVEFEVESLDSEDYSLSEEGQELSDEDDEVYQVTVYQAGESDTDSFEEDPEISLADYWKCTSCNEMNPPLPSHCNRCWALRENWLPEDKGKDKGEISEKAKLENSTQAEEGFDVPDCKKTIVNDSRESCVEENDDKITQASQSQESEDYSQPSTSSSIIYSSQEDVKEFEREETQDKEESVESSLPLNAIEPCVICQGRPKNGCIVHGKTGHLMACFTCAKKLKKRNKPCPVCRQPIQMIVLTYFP

SJSA-1 = assay: Antiproliferative activity against human SJSA1 cells expressing wild type p53 incubated for 72 hrs by MTS assay; format: functional, cell-based; details: SJSA-1, 72 h
Outline: (§1)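 Cells treated with compound for 72 h; IC50 fitted to polynomial curves from three separate experiments, reported as average with standard deviation. HCT116 p53 −/− is an isogenic p53 knockout line. H1299 carries a homozygous partial deletion of the p53 gene and expresses no p53 protein.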

HCT-116 [2] = assay: Antiproliferative activity against human HCT116 cells expressing wild type p53 incubated for 72 hrs by MTS assay; format: functional, cell-based; details: HCT-116, 72 h; outline: as §1
HCT-116 [3] = assay: Antiproliferative activity against p53 -/- human HCT116 cells incubated for 72 hrs by MTS assay; format: functional, cell-based; details: HCT-116, 72 h; outline: as §1
NCI-H1299 = assay: Antiproliferative activity against p53 -/- human NCI-H1299 cells incubated for 72 hrs by MTS assay; format: functional, cell-based; details: NCI-H1299, 72 h; outline: as §1
[4] = target: T1, Tumour suppressor p53/oncoprotein Mdm2 (Homo sapiens) (UniProt P04637+Q00987); assay: Inhibition of MDM2/p53 interaction in human HCT116 cells expressing wild type p53 assessed as increase in p53 activation at 10 uM incubated for 6 hrs by Western blot method; format: cell-based
T1 sequence (P04637 whole entry, looked up): as the sequence (P04637 whole entry, the tested form may be a part) above
T1 sequence (Q00987 whole entry, looked up): as the sequence (Q00987 whole entry, the tested form may be a part) above
Outline: (§2)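 HCT116 cells, p53 +/+ and isogenic p53 −/−, treated with compound at 10 μM for 6 h. Lysates probed by Western blot for p53, MDM2 and p21 protein levels. Actin served as the loading control.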

[5] = target: T1, Tumour suppressor p53/oncoprotein Mdm2 (Homo sapiens); assay: Inhibition of MDM2/p53 interaction in human HCT116 cells expressing wild type p53 assessed as increase in MDM2 protein levels at 10 uM incubated for 6 hrs by Western blot method; format: cell-based; outline: as §2
[6] = target: T1, Tumour suppressor p53/oncoprotein Mdm2 (Homo sapiens); assay: Inhibition of MDM2/p53 interaction in human HCT116 cells expressing wild type p53 assessed as increase in p21 protein levels at 10 uM incubated for 6 hrs by Western blot method; format: cell-based; outline: as §2
[7] = target: T1, Tumour suppressor p53/oncoprotein Mdm2 (Homo sapiens); assay: Inhibition of MDM2/p53 interaction in human HCT116 cells deficient in p53 assessed as increase in p53 activation at 10 uM incubated for 6 hrs by Western blot method; format: cell-based; outline: as §2
[8] = target: T1, Tumour suppressor p53/oncoprotein Mdm2 (Homo sapiens); assay: Inhibition of MDM2/p53 interaction in human HCT116 cells deficient in p53 assessed as increase in MDM2 protein levels at 10 uM incubated for 6 hrs by Western blot method; format: cell-based; outline: as §2
[9] = target: T1, Tumour suppressor p53/oncoprotein Mdm2 (Homo sapiens); assay: Inhibition of MDM2/p53 interaction in human HCT116 cells deficient in p53 assessed as increase in p21 protein levels at 10 uM incubated for 6 hrs by Western blot method; format: cell-based; outline: as §2

## CC(C)(C)C[C@@H]1C=C(C(=O)NCCN2CCOCC2)[C@@H](c2cccc(Cl)c2F)[C@]12C(=O)Nc1cc(Cl)ccc12 (racemic)
[1]
  IC50: 3380 nM

## CC(C)(C)C[C@H]1C=C(C(=O)NCCN2CCOCC2)[C@H](c2cccc(Cl)c2F)[C@]12C(=O)Nc1cc(Cl)ccc12 (racemic)
[1]
  IC50: 739 nM

## CC(C)(C)C[C@@H]1C=C(C(=O)Nc2ccc(C(=O)O)cc2)[C@H](c2cccc(Cl)c2F)[C@]12C(=O)Nc1cc(Cl)ccc12 (racemic)
[1]
  IC50: 350 nM

## CC(C)(C)C[C@@H]1C=C(C(=O)N[C@H]2CC[C@H](O)CC2)[C@H](c2cccc(Cl)c2F)[C@]12C(=O)Nc1cc(Cl)ccc12 (racemic)
[1]
  IC50: 619 nM

## CC(C)(C)C[C@@H]1C=C(C(=O)N[C@H]2C[C@@](C)(O)C2)[C@H](c2cccc(Cl)c2F)[C@]12C(=O)Nc1cc(Cl)ccc12 (racemic)
[1]
  IC50: 1260 nM

## CC(C)(C)C[C@H]1C=C(C(=O)NCCN2CCOCC2)[C@@H](c2cccc(Cl)c2F)[C@]12C(=O)Nc1cc(Cl)ccc12 (racemic)
[1]
  IC50: 3680 nM

## CC(C)(C)C[C@@H]1C=C(C(=O)NCCN2CCOCC2)[C@H](c2cccc(Cl)c2F)[C@]12C(=O)Nc1cc(Cl)ccc12 (racemic)
[1]
  IC50: 33 nM
SJSA-1
  IC50: 7500 nM
HCT-116 [2]
  IC50: 4840 nM
HCT-116 [3]
  IC50: > 20000 nM
NCI-H1299
  IC50: > 20000 nM

## CC(C)(C)C[C@@H]1C=C(C(=O)O)[C@H](c2cccc(Cl)c2F)[C@]12C(=O)Nc1cc(Cl)ccc12 (racemic)
[1]
  IC50: 10.1 nM
SJSA-1
  IC50: 7440 nM
HCT-116 [2]
  IC50: 10500 nM
HCT-116 [3]
  IC50: > 20000 nM
NCI-H1299
  IC50: > 20000 nM

## CC(C)(C)CC1C=C(C(=O)O)C(c2cccc(Cl)c2F)C12C(=O)Nc1cc(Cl)ccc12 (single isomer, unassigned; (+)) [listing 1 of 2 here]
[1]
  IC50: 3.1 nM
SJSA-1
  IC50: 7800 nM
HCT-116 [2]
  IC50: 11600 nM
HCT-116 [3]
  IC50: > 20000 nM
NCI-H1299
  IC50: > 20000 nM

## CC(C)(C)CC1C=C(C(=O)Nc2ccc(C(=O)O)cc2)C(c2cccc(Cl)c2F)C12C(=O)Nc1cc(Cl)ccc12 (single isomer, unassigned; (+))
[1]
  IC50: 655 nM

## CC(C)(C)CC1C=C(C(=O)NC2CC(C)(O)C2)C(c2cccc(Cl)c2F)C12C(=O)Nc1cc(Cl)ccc12 (single isomer, unassigned; (+))
[1]
  IC50: 712 nM

## CC(C)(C)CC1C=C(C(=O)NCCN2CCOCC2)C(c2cccc(Cl)c2F)C12C(=O)Nc1cc(Cl)ccc12 (single isomer, unassigned; (+)) [listing 1 of 2 here]
[1]
  IC50: 23.7 nM
SJSA-1
  IC50: 960 nM
HCT-116 [2]
  IC50: 2920 nM
HCT-116 [3]
  IC50: > 20000 nM
NCI-H1299
  IC50: 9730 nM

## CC(C)(C)CC1C=C(C(=O)NC2CCC(O)CC2)C(c2cccc(Cl)c2F)C12C(=O)Nc1cc(Cl)ccc12 (single isomer, unassigned; (+))
[1]
  IC50: 303 nM

## CC(C)(C)CC1C=C(C(=O)NCCN2CCOCC2)C(c2cccc(Cl)c2F)C12C(=O)Nc1cc(Cl)ccc12 (single isomer, unassigned; (+)) [listing 2 of 2 here]
[4]
  inhibition: Active
[5]
  inhibition: Active
[6]
  inhibition: Active
[7]
  inhibition: inactive
[8]
  inhibition: inactive
[9]
  inhibition: inactive

## CC(C)(C)CC1C=C(C(=O)O)C(c2cccc(Cl)c2F)C12C(=O)Nc1cc(Cl)ccc12 (single isomer, unassigned; (+)) [listing 2 of 2 here]
[4]
  inhibition: Active
[5]
  inhibition: Active
[6]
  inhibition: Active
[7]
  inhibition: inactive
[8]
  inhibition: inactive
[9]
  inhibition: inactive

## CC(C)(C)CC1C=C(C(=O)Nc2ccc(C(=O)O)cc2)C(c2cccc(Cl)c2F)C12C(=O)Nc1cc(Cl)ccc12 (single isomer, unassigned; (-))
[1]
  IC50: 1040 nM

## CC(C)(C)CC1C=C(C(=O)NC2CC(C)(O)C2)C(c2cccc(Cl)c2F)C12C(=O)Nc1cc(Cl)ccc12 (single isomer, unassigned; (-))
[1]
  IC50: 3030 nM

## CC(C)(C)CC1C=C(C(=O)NCCN2CCOCC2)C(c2cccc(Cl)c2F)C12C(=O)Nc1cc(Cl)ccc12 (single isomer, unassigned; (-))
[1]
  IC50: 1140 nM

## CC(C)(C)CC1C=C(C(=O)NC2CCC(O)CC2)C(c2cccc(Cl)c2F)C12C(=O)Nc1cc(Cl)ccc12 (single isomer, unassigned; (-))
[1]
  IC50: 3720 nM

## CC(C)(C)CC1C=C(C(=O)O)C(c2cccc(Cl)c2F)C12C(=O)Nc1cc(Cl)ccc12 (stereo in doubt; (-)-8')
[1]
  IC50: 538 nM

## COc1ccc(C2=N[C@@H](c3ccc(Cl)cc3)[C@@H](c3ccc(Cl)cc3)N2C(=O)N2CCNC(=O)C2)c(OC(C)C)c1 [NUTLIN-3]
SJSA-1
  IC50: 1440 nM
HCT-116 [2]
  IC50: 1300 nM
HCT-116 [3]
  IC50: > 20000 nM
NCI-H1299
  IC50: 10400 nM
